What is called pA2 is the negative logarithm of the molar antagonist concentration that doubles the agonist concentration needed for the same response. The low end stands for lower antagonist potency, the high end for higher antagonist potency. By IC50 is commonly meant the point on the concentration scale where inhibition reaches its midpoint. Read a low IC50 as inhibition by little substance.

Data on 17 compounds can be found in ChEMBL document CHEMBL1134405 (J Med Chem, 2001).

The source made the active and inactive calls. The calls are words filed in the database; no cut-off is given here. Peptide text beside a SMILES is read from it.

Assay [1] concerns the target Glucagon receptor (Rattus norvegicus) (UniProt P30082). Briefly: Relative binding by measuring competition for glucagon receptor between [125]glucagon and the compound. The essentials: (§1)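 Incubation 10 min at 30 °C, then ice cooling and filtration on 0.45 μm cellulose acetate, gamma counting. Nonspecific binding taken with 1024 nM unlabeled peptide and subtracted. Read as % inhibition of specific binding. Triplicates, repeated twice.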

The target of assay [2] is T1, Adenylate cyclase (Rattus norvegicus) (UniProt D4A3N4+P26770+Q04400+P26769+Q03343+P40146+Q8CFM9+P21932). Briefly: Maximum stimulation of adenylate cyclase. Format: protein assay.
Assay [3] deals with T1, Adenylate cyclase (Rattus norvegicus). Nature of the assay: Adenylate cyclase stimulation; Inactive up to 100 uM. The assay is classed as protein assay.
Assay [4] can be described thus: A dose-response plot was obtained by determining the response when the concentration of glucagon was varied while the concentration was kept same.
A further assay addresses Glucagon receptor (Rattus norvegicus, UniProt P30082). Briefly: IC50 value was expressed as inhibition of [125]glucagon specific binding. A digest of the protocol:
as §1

Sequence of Glucagon receptor (P30082 whole entry): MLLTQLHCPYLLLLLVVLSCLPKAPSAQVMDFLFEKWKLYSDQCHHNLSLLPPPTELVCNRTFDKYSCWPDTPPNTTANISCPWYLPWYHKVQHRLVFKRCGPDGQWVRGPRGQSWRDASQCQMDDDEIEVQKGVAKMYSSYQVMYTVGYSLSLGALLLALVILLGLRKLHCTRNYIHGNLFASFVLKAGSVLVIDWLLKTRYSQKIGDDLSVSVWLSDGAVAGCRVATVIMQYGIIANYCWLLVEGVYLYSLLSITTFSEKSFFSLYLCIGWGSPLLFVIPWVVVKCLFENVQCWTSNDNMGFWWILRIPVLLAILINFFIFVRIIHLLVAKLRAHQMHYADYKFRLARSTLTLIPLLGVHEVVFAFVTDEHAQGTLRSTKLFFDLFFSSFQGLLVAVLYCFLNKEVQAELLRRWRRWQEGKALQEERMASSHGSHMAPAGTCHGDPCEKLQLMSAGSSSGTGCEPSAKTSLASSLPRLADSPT
Sequence of Glucagon receptor (Rattus norvegicus) (P30082 whole entry): as above

For the compound `CC(=O)N[C@@H](Cc1ccccc1)C(=O)N[C@@H](CS)C(=O)N[C@@H](CO)C(=O)N[C@@H](CC(=O)O)C(=O)N[C@@H](Cc1ccc(O)cc1)C(=O)N[C@@H](CO)C(=O)N[C@@H](CS)C(=O)N[C@@H](Cc1ccc(O)cc1)C(=O)N[C@@H](CC(C)C)C(N)=O` (Ac-FCSDYSCYL-NH2), in assay [1], the Relative binding came to 24%. The compound also showed a Max stimulation in assay [2] of 0%. The IA result in assay [3] is “Inactive up to 100 uM”.

In turn, `CC(=O)N[C@@H](Cc1ccccc1)C(=O)N[C@@H](CS)C(=O)N[C@@H](CO)C(=O)N[C@@H](CC(=O)O)C(=O)N[C@@H](Cc1ccc(O)cc1)C(=O)N[C@@H](CS)C(=O)N[C@@H](CCCCN)C(=O)N[C@@H](Cc1ccc(O)cc1)C(=O)N[C@@H](CC(C)C)C(N)=O` (Ac-FCSDYCKYL-NH2) displayed a Relative binding in assay [1] of 30%. In assay [2], this compound came in with a Max stimulation of 0%. Moreover, the IA entry in assay [3] was “Inactive up to 100 uM”.

In turn, `CC(=O)N[C@@H](Cc1ccccc1)C(=O)N[C@H]1CSSC[C@@H](C(=O)N[C@@H](Cc2ccc(O)cc2)C(=O)N[C@@H](CC(C)C)C(=O)N[C@@H](CC(=O)O)C(N)=O)NC(=O)[C@H](CO)NC(=O)[C@H](Cc2ccc(O)cc2)NC(=O)[C@H](CC(=O)O)NC(=O)[C@H](CO)NC1=O` (HELM PEPTIDE1{[ac].F.C.S.D.Y.S.C.Y.L.D.[am]}$PEPTIDE1,PEPTIDE1,3:R3-8:R3$$$V2.0) displayed a Relative binding in assay [1] of 30%. The compound also came in with a Max stimulation in assay [2] of 0%. The IA result in assay [3] is “Inactive up to 100 uM”.

In assay [1], `CC(=O)N[C@@H](Cc1ccccc1)C(=O)N[C@H](C(=O)N[C@@H](CO)C(=O)N[C@@H](CS)C(=O)N[C@@H](Cc1ccc(O)cc1)C(=O)N[C@@H](CO)C(=O)N[C@@H](CCCCN)C(=O)N[C@@H](Cc1ccc(O)cc1)C(=O)N[C@@H](CS)C(=O)N[C@@H](CC(=O)O)C(N)=O)[C@@H](C)O` (Ac-FTSCYSKYCD-NH2) came in with a Relative binding of 32%. Moreover, the Max stimulation in assay [2] was found to be 0%. Further, the IA result in assay [3] is “Inactive up to 100 uM”.

With `CSCC[C@H](NC(=O)[C@H](CC(C)C)NC(=O)[C@H](Cc1c[nH]c2ccccc12)NC(=O)[C@H](CCC(N)=O)NC(=O)[C@@H](NC(=O)[C@H](Cc1ccccc1)NC(=O)[C@H](CC(=O)O)NC(=O)[C@H](CCC(N)=O)NC(=O)[C@H](C)NC(=O)[C@H](CCCN=C(N)N)NC(=O)[C@H](CCCN=C(N)N)NC(C)=O)C(C)C)C(=O)N[C@@H](CC(N)=O)C(=O)N[C@H](C(N)=O)[C@@H](C)O`, in assay [1], the Relative binding amounted to 0.065%. The Max stimulation in assay [2] worked out at 0%. Besides, the IA result in assay [3] was “Inactive up to 100 uM”.

Consider `CC(=O)N[C@@H](CS)C(=O)N[C@@H](Cc1ccc(O)cc1)C(=O)N[C@@H](CO)C(=O)N[C@@H](CCCCN)C(=O)N[C@@H](Cc1ccc(O)cc1)C(=O)N[C@@H](CS)C(N)=O` (Ac-CYSKYC-NH2), for which, in assay [1], the Relative binding turned out to be 0%. For the same compound, in assay [2], the Max stimulation stood at 0%. Also, in assay [3], the IA entry is “Inactive up to 100 uM”.

Compound `CC(=O)N[C@@H](Cc1ccccc1)C(=O)N[C@H]1CSSC[C@@H](C(=O)N[C@@H](Cc2ccc(O)cc2)C(=O)N[C@@H](CC(C)C)C(N)=O)NC(=O)[C@H](CO)NC(=O)[C@H](Cc2ccc(O)cc2)NC(=O)[C@H](CC(=O)O)NC(=O)[C@H](CO)NC1=O` (HELM PEPTIDE1{[ac].F.C.S.D.Y.S.C.Y.L.[am]}$PEPTIDE1,PEPTIDE1,3:R3-8:R3$$$V2.0) showed a Relative binding in assay [1] of 24%. In assay [2], the Max stimulation was determined as 0%. Further, in assay [3], the IA entry is “Inactive up to 100 uM”.

The compound `CSCC[C@H](NC(=O)[C@H](CC(C)C)NC(=O)[C@H](Cc1c[nH]c2ccccc12)NC(=O)[C@H](CCC(N)=O)NC(=O)[C@@H](NC(=O)[C@H](Cc1ccccc1)NC(=O)[C@H](CC(=O)O)NC(=O)[C@H](CCC(N)=O)NC(=O)[C@H](C)NC(=O)[C@H](CCCN=C(N)N)NC(=O)[C@H](CCCN=C(N)N)NC(=O)[C@H](CO)NC(=O)[C@H](CC(=O)O)NC(=O)[C@H](CC(C)C)NC(=O)[C@H](Cc1ccc(O)cc1)NC(=O)[C@H](CCCCN)NC(=O)[C@H](CO)NC(=O)[C@H](Cc1ccc(O)cc1)NC(=O)CCCCCc1ccccc1)C(C)C)C(=O)N[C@@H](CC(N)=O)C(=O)N[C@H](C(N)=O)[C@@H](C)O` (HELM PEPTIDE1{[O=C(CCCCCc1ccccc1)[*:2]].Y.S.K.Y.L.D.S.R.R.A.Q.D.F.V.Q.W.L.M.N.T.[am]}$$$$V2.0) returned a pA2 in assay [4] of 7.37.

In turn, `CC(=O)N[C@@H]1CSSC[C@H](C(N)=O)NC(=O)[C@@H](Cc2ccc(O)cc2)NC(=O)[C@H](CCCCN)NC(=O)[C@@H](CO)NC(=O)[C@H](Cc2ccc(O)cc2)NC1=O` showed a Relative binding in assay [1] of 0%. The Max stimulation in assay [2] amounted to 0%. The IA result in assay [3] is “Inactive up to 100 uM”.

The compound `CC(=O)N[C@@H](Cc1ccccc1)C(=O)N[C@H](C(=O)N[C@@H](CO)C(=O)N[C@H]1CSSC[C@@H](C(=O)N[C@@H](CC(=O)O)C(N)=O)NC(=O)[C@H](Cc2ccc(O)cc2)NC(=O)[C@H](CCCCN)NC(=O)[C@H](CO)NC(=O)[C@H](Cc2ccc(O)cc2)NC1=O)[C@@H](C)O` (HELM PEPTIDE1{[ac].F.T.S.C.Y.S.K.Y.C.D.[am]}$PEPTIDE1,PEPTIDE1,5:R3-10:R3$$$V2.0) gave a Relative binding in assay [1] of 43%. This compound also showed a Max stimulation in assay [2] of 0%. Moreover, the IA entry in assay [3] is “Inactive up to 100 uM”.

On Glucagon receptor, `CSCC[C@H](NC(=O)[C@H](CC(C)C)NC(=O)[C@H](Cc1c[nH]c2ccccc12)NC(=O)[C@H](CCC(N)=O)NC(=O)[C@@H](NC(=O)[C@H](Cc1ccccc1)NC(=O)[C@H](CC(=O)O)NC(=O)[C@H](CCC(N)=O)NC(=O)[C@H](C)NC(=O)[C@H](CCCNC(=N)N)NC(=O)[C@H](CCCNC(=N)N)NC(=O)[C@H](CO)NC(=O)[C@H](CC(=O)O)NC(=O)[C@H](CC(C)C)NC(=O)[C@H](Cc1ccc2ccccc2c1)NC(=O)[C@H](CCCCN)NC(=O)[C@H](CO)NC(=O)[C@H](Cc1ccc2ccccc2c1)NC(C)=O)C(C)C)C(=O)N[C@@H](CC(N)=O)C(=O)N[C@H](C(N)=O)[C@@H](C)O` (HELM PEPTIDE1{[ac].[O=C([C@H](Cc1ccc2ccccc2c1)N[*:1])[*:2]].S.K.[O=C([C@H](Cc1ccc2ccccc2c1)N[*:1])[*:2]].L.D.S.R.R.A.Q.D.F.V.Q.W.L.M.N.T.[am]}$$$$V2.0) returned an IC50 of 800 nM.

In the case of `CSCC[C@H](NC(=O)[C@H](CC(C)C)NC(=O)[C@H](Cc1c[nH]c2ccccc12)NC(=O)[C@H](CCC(N)=O)NC(=O)[C@@H](NC(=O)[C@H](Cc1ccccc1)NC(=O)[C@H](CC(=O)O)NC(=O)[C@H](CCC(N)=O)NC(=O)[C@H](C)NC(=O)[C@H](CCCNC(=N)N)NC(=O)[C@H](CCCNC(=N)N)NC(=O)[C@H](CO)NC(=O)[C@H](CC(=O)O)NC(=O)[C@H](CC(C)C)NC(=O)[C@H](Cc1ccc(O)cc1)NC(=O)[C@H](CCCCN)NC(=O)[C@H](CO)NC(=O)[C@H](Cc1ccc(O)cc1)NC(=O)CCCc1ccccc1)C(C)C)C(=O)N[C@@H](CC(N)=O)C(=O)N[C@H](C(N)=O)[C@@H](C)O` (HELM PEPTIDE1{[O=C(CCCc1ccccc1)[*:2]].Y.S.K.Y.L.D.S.R.R.A.Q.D.F.V.Q.W.L.M.N.T.[am]}$$$$V2.0), the IC50 on Glucagon receptor stood at 21.2 nM.

With `CSCC[C@H](NC(=O)[C@H](CC(C)C)NC(=O)[C@H](Cc1c[nH]c2ccccc12)NC(=O)[C@H](CCC(N)=O)NC(=O)[C@@H](NC(=O)[C@H](Cc1ccccc1)NC(=O)[C@H](CC(=O)O)NC(=O)[C@H](CCC(N)=O)NC(=O)[C@H](C)NC(=O)[C@H](CCCNC(=N)N)NC(=O)[C@H](CCCNC(=N)N)NC(C)=O)C(C)C)C(=O)N[C@@H](CC(N)=O)C(=O)N[C@H](C(N)=O)[C@@H](C)O`, the IC50 at Glucagon receptor came to 2300 nM.

In turn, `CC(=O)N[C@@H](Cc1ccccc1)C(=O)N[C@H]1CSSC[C@@H](C(=O)N[C@@H](CCCCN)C(=O)N[C@@H](Cc2ccc(O)cc2)C(=O)N[C@@H](CC(C)C)C(N)=O)NC(=O)[C@H](Cc2ccc(O)cc2)NC(=O)[C@H](CC(=O)O)NC(=O)[C@H](CO)NC1=O` (HELM PEPTIDE1{[ac].F.C.S.D.Y.C.K.Y.L.[am]}$PEPTIDE1,PEPTIDE1,3:R3-7:R3$$$V2.0) came in with a Relative binding in assay [1] of 62%. The Max stimulation in assay [2] was found to be 0%. Also, in assay [3], the IA entry is “Inactive up to 100 uM”.

`CSCC[C@H](NC(=O)[C@H](CC(C)C)NC(=O)[C@H](Cc1c[nH]c2ccccc12)NC(=O)[C@H](CCC(N)=O)NC(=O)[C@@H](NC(=O)[C@H](Cc1ccccc1)NC(=O)[C@H](CC(=O)O)NC(=O)[C@H](CCC(N)=O)NC(=O)[C@H](C)NC(=O)[C@H](CCCNC(=N)N)NC(=O)[C@H](CCCNC(=N)N)NC(=O)[C@H](CO)NC(=O)[C@H](CC(=O)O)NC(=O)[C@H](CC(C)C)NC(=O)[C@H](Cc1ccc(O)cc1)NC(=O)[C@H](CCCCN)NC(=O)[C@H](CO)NC(=O)[C@H](Cc1ccc(O)cc1)NC(=O)CCCCCc1ccccc1)C(C)C)C(=O)N[C@@H](CC(N)=O)C(=O)N[C@H](C(N)=O)[C@@H](C)O` (HELM PEPTIDE1{[O=C(CCCCCc1ccccc1)[*:2]].Y.S.K.Y.L.D.S.R.R.A.Q.D.F.V.Q.W.L.M.N.T.[am]}$$$$V2.0) gave an IC50 at Glucagon receptor of 131 nM.

As for `CC(=O)N[C@@H](Cc1ccccc1)C(=O)N[C@@H](CS)C(=O)N[C@@H](CO)C(=O)N[C@@H](CC(=O)O)C(=O)N[C@@H](Cc1ccc(O)cc1)C(=O)N[C@@H](CO)C(=O)N[C@@H](CS)C(=O)N[C@@H](Cc1ccc(O)cc1)C(=O)N[C@@H](CC(C)C)C(=O)N[C@@H](CC(=O)O)C(N)=O` (Ac-FCSDYSCYLD-NH2), the Relative binding in assay [1] came out at 56%. The Max stimulation in assay [2] worked out at 0%. Also, the IA entry in assay [3] was “Inactive up to 100 uM”.

Consider Ac-YSKYLDSRRAQDFVQWLMNT-NH2, for which the IC50 on Glucagon receptor came out at 60 nM.
